bCat nuc transl – modulators of beta-catenin nuclear translocation, primary screen, imaging, HeLa cells, immunofluorescence, high-content. AID 1665, 2009. actives 0.3% (n = 190,000). nuclear translocation activity, % at 5 µM;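 active = nuclear translocation activity above 50% at 5 µM, with a well cell count of 50 or more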;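 note: per-cell ratio of nuclear to cytoplasmic median beta-catenin stain intensity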
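Test system: HeLa cells, endogenous beta-catenin; Compound: single 5 µM dose plus 0.02–20 µM confirmation series; Times: compound exposure 24 h at 37°C; Signal: fluorescence imaging of beta-catenin antibody stain plus DAPI; Read-out: % activation, nuclear-to-cytoplasmic median beta-catenin signal ratio per cell.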
Dynein cargo inh – inhibitors of GR-EGFP nuclear translocation, primary screen, dynein cargo transport inhibitor project, imaging, high-content, 3617.4 mouse cells; test concentration mostly 20 µM; stimulated with dexamethasone, 1 µM; stronger effect = lower value; z-score, hits read low; actives 0.47% (n = 220,000); AID 1381, 2008;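 active = plate z-score of nuclear minus cytoplasmic receptor signal below a set negative limit, without overly bright fluorescence or cell loss, cut at about -3.5 in these data, passing the limit was not always enough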;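 note: z-score of nuclear minus cytoplasmic ring GR-EGFP intensity difference per well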
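medium = tetracycline-free induction medium containing charcoal-stripped FBS | probe or stimulus = dexamethasone, 1.0 µM final | timing = 48 h induction, then 1 h compound, then 30 min agonist, 37 °C | detection = automated 10x imaging of fixed Hoechst-stained cells | read-out basis = nuclear versus cytoplasmic GR-EGFP signal, averaged per well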
MT stabilizer – microtubule stabilizers in HeLa cells, primary screen, imaging, high-content imaging; HeLa tubulin immunostaining HCS, 24 h; share of cells brighter than vehicle mean+2SD; actives 0.83% (n = 200,000); % tubulin-high responders, % at 10 µM; AID 2205, 2009;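 active = plate Z-score above 3 for both tubulin-high and condensed-nucleus cell shares, with cell loss under 80%, at 10 µM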;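 note: anti alpha tubulin signal scored within the nucleus-defined area of each cell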
L major viab – Leishmania major promastigote growth inhibition, primary screen | Leishmania major promastigotes, resazurin fluorescence viability | inhibition, % at 10 µM | actives 9% (n = 200,000) | AID 1063, 2008; in the data active = inhibition above about 50%;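 note: promastigotes grown with compound for 44 hours at 28 °C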
HSV replic up – enhancers of HSV replication in host cells, fold increase, host cell viability | HSV replication augmentation in cells | actives 0.005% (n = 220,000) | maximum fold increase; in the data active = maximum fold increase above about 1.5; tested in PC3 cells
Large screens that a line does not name were inactive. Compounds with a hit are over-represented: about 8.9% of the library has one in this group of screens.

CCOC(=O)c1ccc(NCCOC)c([N+](=O)[O-])c1	none
O=C(COC(=O)C1CCCN1C(=O)C12CC3CC(CC(C3)C1)C2)c1ccc(Br)cc1 (stereo not given)	none
COc1ccc(/C=C(/NC(=O)c2ccccc2)c2nc3ccccc3[nH]2)cc1OC	none
Cc1onc(-c2ccccc2Cl)c1C(=O)N1CCc2ccccc2C1	L major viab 96
COc1ccc(-c2cc3ccccc3n2CC(O)CNCCO)cc1 (stereo not given)	none (no result: bCat nuc transl)
CCOC(=O)c1ccc(NC(=O)CSC(=S)N2CCOCC2)cc1	L major viab 97.3
COCCCNC(=O)Nc1ccc(Br)cc1Cl	none (no result: bCat nuc transl)
CN1CCN(Cc2cc(=O)oc3cc4c(cc23)CCC4)CC1	L major viab 65.4
COc1cccc(OCC(O)CN2CC(C)CC(C)C2)c1 (stereo not given)	L major viab 88
C=CCOn1c(=O)c(-c2cccs2)[n+]([O-])c2ccccc21	none
CC(=O)c1cccc(NC(=O)Nc2cccs2)c1	none
COc1ccc2sc(N(CCCN(C)C)C(=O)c3nc4ccccc4s3)nc2c1	none
Cc1ccccc1N(CC(=O)NCCc1ccccc1)C(=O)c1ccc(N2CCCC2)nc1	L major viab 61
O=c1c(Cl)c(N2CCN(S(=O)(=O)c3ccc(F)cc3)CC2)cnn1-c1cccc(Cl)c1	L major viab 98 (no result: bCat nuc transl)
CCN(CC)CC(=O)NN=C(c1ccccc1)c1ccccc1	none
COc1ccc(C(NC(=O)c2c(F)c(F)c(F)c(F)c2F)c2ccccc2)cc1 (stereo not given)	L major viab 95
CCOC(=O)N1CCN(Cc2nc(C3CC3)no2)CC1	none
O=C(C1CCN(Cc2ccc(F)cc2)CC1)N1CCN(C/C=C/c2ccccc2)CC1	L major viab 72.9
COC(=O)c1cc(S(=O)(=O)Nc2cc(S(=O)(=O)N(C)C)ccc2C)oc1C	none (no result: MT stabilizer, L major viab)
CCO[C@@H]1OC(C(=O)NCc2nc3ccccc3[nH]2)=C[C@H](C2CC2)[C@H]1CCCO	MT stabilizer 28
Cn1cnnc1SCC(=O)N1N=C(c2ccc(Cl)cc2)CC1c1ccco1 (stereo not given)	none
O=[N+]([O-])c1cccnc1N1CCCCC1	none (no result: bCat nuc transl)
CN(C)c1cc(-c2ccccc2)nc(N)n1	MT stabilizer 13 (no result: bCat nuc transl)
BrC(/C=C\c1ccccc1)=N/Nc1nc(N2CCOCC2)nc(N2CCOCC2)n1	none
COc1cccc(CN(Cc2cccnc2)S(=O)(=O)c2ccc(-n3cnnn3)c(C)c2)c1OC	L major viab 98
COc1ccc(NC(=S)Nc2cccc(S(=O)(=O)N3CCCCC3)c2)cc1	L major viab 95 (no result: bCat nuc transl)
COCCn1c(C)cc(C(=O)CSc2nc3nc(C)cc(C)n3n2)c1C	L major viab 61.9 (no result: bCat nuc transl)
COc1cnc(-c2ccccn2)nc1Oc1ccccc1	none
CC(=O)NC1CC2CCCC(C1)N2CC(=O)N1CCCc2ccccc21 (stereo not given)	none
COc1ccc2nc(Sc3c([N+](=O)[O-])nc(C)n3Cc3ccccc3)[nH]c2c1	L major viab 87
CCOc1cccc2c1OC1(C)CC2NC(=O)N1Cc1ccccc1 (stereo not given)	none
Cc1ccc2nc(NNC(=O)c3ccc(S(=O)(=O)N4CCc5ccccc5C4)cc3)sc2c1	L major viab 99.5
CCCc1cc(NCC2CCCO2)n2c(nc3ccccc32)c1C#N (stereo not given)	L major viab 78
CCCc1cc(C(=O)N/N=C/c2ccc(C)o2)c2ccccc2n1	MT stabilizer 43.6
CCCn1cnc2c(cnn2-c2ccc(F)cc2)c1=O	none
O=C(CCN1CCN(C/C=C/c2ccccc2)CC1)Nc1ccccc1	L major viab 93
COCCN(C(=S)Nc1c(C)cccc1C)C(C)c1cccnc1 (stereo not given)	none
COc1ccc(-c2cnnc(N/N=C/c3ccc(-c4ccc([N+](=O)[O-])cc4)o3)n2)cc1	bCat nuc transl 81, MT stabilizer 40
CCOC(=O)C1CCC(CNCc2ccccc2C)CC1 (stereo not given)	L major viab 95 (no result: MT stabilizer)
OC(COC(c1ccc(Cl)cc1)c1ccc(Cl)cc1)CN1CCN(c2ccccn2)CC1 (stereo not given)	L major viab 71 (no result: bCat nuc transl)
COc1ccc(/C=N/NC(=O)CN(Cc2ccccc2)S(=O)(=O)c2ccc3c(c2)OCCO3)cc1	L major viab 90
O=C(Nc1ccc(O)c(-c2nc3ccccc3s2)c1)c1cc(=O)c2ccccc2o1	none
c1csc(C(c2nnnn2C2CCCC2)N2CCOCC2)c1 (stereo not given)	none
Cc1ccc(C(=O)O/N=C2/CC3CCC2(C)[C@@]3(C)CBr)cc1 (stereo not given in full)	none (no result: MT stabilizer, L major viab)
CCCCNCCOCCSc1ccc(Cl)cc1	L major viab 99
